Reference: the RNAGym collection of RNA variant scans (doi:10.1002/anie.201605470)

B1: Osa-1-4 twister ribozyme (parent)
chain: CCGCCUAACACUGCCAAUGCCGGUCCCAAGCCCGGAUAAAAGUGGAGGGGGCGG

Variants of: B1
Test: self-cleavage, relative activity (ratio to wild type); higher = more cleavage; co-transcriptional
Summary of the method: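 In vitro transcription at 37 °C for 2 h allowed the twister ribozyme to cleave itself as it was made. Its 54-nucleotide Oryza sativa template had been synthesised with 97 % wild-type base and 1 % of each other base at the 48 positions downstream of the cleavage site. A template-switching oligonucleotide was used for reverse transcription, followed by PCR amplification and deep sequencing. Whether reads carried upstream sequence set the cleavage status, and relative activity is the fraction cleaved normalised to wild type.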

Variant | self-cleavage
A8C G49C | 0.02
A8U C21G | 0.07
A8U C21A | 0.08
A8U C21U | 0.28
A7U G13A | 0.04
A7U G13U | 0.06
A7U G13C | 0.02
A7U C27G | 0.04
A7U C27U | 0.06
A7U C27A | 0.06
A8C U43C | 0.08
A8C U43A | 0.08
A8C U43G | 0.08
A8G C20G | 0.09
A8G C20U | 0.58
A8G C20A | 0.49
A8C C52A | 0.12
A8C C52G | 0.15
A8C C52U | 0.09
A8G C52A | 0.44
A8G C52U | 0.73

Variant | self-cleavage
A8G C52G | 0.58
A7U G35A | 0.07
A7U G35U | 0.06
A7U G35C | 0.07
A7U C32U | 0.04
A7U C32G | 0.04
A7U C32A | 0.03
A8G G53C | 0.08
A8G G53A | 0.16
A8G G53U | 0.11
A8G C33G | 0.07
A8G C33A | 0.1
A8G C33U | 0.21
A8G G44U | 0.45
A8G G44A | 0.39
A8G G44C | 0.35
A8U C20G | 0.06
A8U C20U | 0.41
A8U C20A | 0.48
A8U C26G | 0.05
A8U C26U | 0.12

Variant | self-cleavage
A8U C26A | 0.03
A8C G35C | 0.08
A8C G35U | 0.09
A8C G35A | 0.08
A8G G47A | 0.11
A8G G47U | 0.1
A8G G47C | 0.07
A7U G44C | 0.06
A7U G44A | 0.06
A7U G44U | 0.09
A8G U12G | 0.15
A8G U12A | 0.16
A8G U12C | 0.12
A8C C33U | 0.06
A8C C33A | 0.06
A8C C33G | 0.03
A8C C20A | 0.08
A8C C20G | 0.03
A8C C20U | 0.09
A8U C15G | 0.15
A8U C15A | 0.08

Variant | self-cleavage
A8U C15U | 0.08
A7U U24A | 0.06
A7U U24G | 0.02
A7U U24C | 0.04
A8G C14G | 0.1
A8G C14A | 0.07
A8G C14U | 0.14
A8U C52A | 0.25
A8U C14A | 0.04
A8U C14U | 0.1
A8U C14G | 0.05
A7U U43G | 0.07
A7U U43A | 0.08
A7U U43C | 0.07
A8G G35U | 0.35
A8G G35C | 0.16
A8G G35A | 0.4
A7U G19A | 0.06
A7U G19C | 0.03
A7U G19U | 0.1
